Assay results taken from paper PMC3962999 (The Biochemical journal, 2011).
“And” between values parts separate entries of the source, which are not always exact repeats. Equal values may be shown once. Read-outs that look alike come from different tables or passages of the source.

Tests used:
[1] = target: T1, phosphatase-like domain of PPIP5K1 (PBD1) (Homo sapiens, UniProt Q6PFW1); assay: Phosphatase assay with phosphatase-like domain of PPIP5K1; assay type: biochemical; conditions: for hydrolysis of inositol phosphate: up to 15 h at 37 °C, trace 3H-labelled material (InsP6 also 1 μM)
T1 sequence (Q6PFW1 382-917): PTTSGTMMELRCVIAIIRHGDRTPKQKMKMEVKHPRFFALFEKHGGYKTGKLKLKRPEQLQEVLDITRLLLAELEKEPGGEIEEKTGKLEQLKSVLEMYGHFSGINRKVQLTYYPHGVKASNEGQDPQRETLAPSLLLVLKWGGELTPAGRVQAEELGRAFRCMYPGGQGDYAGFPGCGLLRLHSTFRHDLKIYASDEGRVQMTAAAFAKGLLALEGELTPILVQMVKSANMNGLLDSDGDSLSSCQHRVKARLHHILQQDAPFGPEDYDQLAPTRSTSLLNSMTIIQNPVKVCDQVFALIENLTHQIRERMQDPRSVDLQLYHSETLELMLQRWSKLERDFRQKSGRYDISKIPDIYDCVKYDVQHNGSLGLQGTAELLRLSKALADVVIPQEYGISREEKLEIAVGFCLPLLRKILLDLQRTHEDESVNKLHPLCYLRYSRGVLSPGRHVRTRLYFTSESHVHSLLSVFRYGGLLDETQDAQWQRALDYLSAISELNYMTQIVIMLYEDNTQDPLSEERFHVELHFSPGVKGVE
Outline: (§1)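 Enzyme and 50 mM p-nitrophenyl phosphate were incubated at 37 °C in EDTA-free phosphatase buffer: 5 mM Hepes pH 7.2, 100 mM KCl, 2 mM MgCl₂, 0.5 mg/ml BSA. Reactions were stopped with 1 M NaOH, and p-nitrophenol accumulation was read as absorbance. Phosphatase-like domains were His-tagged constructs made in E. coli with pGro7 chaperones, purified by Ni-NTA then SP cation exchange. hMIPP was recombinant.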

[2] = Stability of InsP8 through acid-quench, neutralization and HPLC; assay type: physicochemical; conditions: HPLC-purified [3H]InsP8
[3] = target: T2, phosphatase-like domain of PPIP5K2 (PBD2) (Homo sapiens, UniProt O43314); assay: Phosphatase assay with phosphatase-like domain of PPIP5K2; assay type: biochemical; conditions: for hydrolysis of inositol phosphate: results not shown
T2 sequence (O43314 371-901 isoform O43314-2): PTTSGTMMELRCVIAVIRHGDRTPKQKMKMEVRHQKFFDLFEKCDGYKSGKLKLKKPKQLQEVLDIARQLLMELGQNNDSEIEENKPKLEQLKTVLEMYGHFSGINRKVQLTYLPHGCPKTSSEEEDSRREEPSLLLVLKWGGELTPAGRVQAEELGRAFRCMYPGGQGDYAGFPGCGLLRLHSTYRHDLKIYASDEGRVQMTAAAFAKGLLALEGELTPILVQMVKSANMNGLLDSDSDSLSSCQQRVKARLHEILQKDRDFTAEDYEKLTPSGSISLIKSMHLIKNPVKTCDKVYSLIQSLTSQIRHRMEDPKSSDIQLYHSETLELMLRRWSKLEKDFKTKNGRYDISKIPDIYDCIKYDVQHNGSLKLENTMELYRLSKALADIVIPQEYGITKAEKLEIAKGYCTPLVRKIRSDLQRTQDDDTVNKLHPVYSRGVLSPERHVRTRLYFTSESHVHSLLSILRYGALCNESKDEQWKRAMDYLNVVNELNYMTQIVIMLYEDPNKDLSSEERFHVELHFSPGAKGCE
Outline: as §1

[4] = target: T3, PBD2 (PPIP5K2) (Homo sapiens, UniProt O43314); assay: SPR equilibrium binding to immobilized lipid vesicles, PBD2; conditions: for binding to PBD2: SPR, in words
T3 sequence (O43314 371-901 isoform O43314-2): T2 sequence (O43314 371-901 isoform O43314-2)
Outline: (§2)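 Large unilamellar vesicles (PtdCho/PtdE/test phosphoinositide 77:20:3) were captured on an L1 chip to 5000 RU. Signals were corrected against phosphoinositide-free vesicles. Kd came from nonlinear fitting of Req = Rmax/(1+Kd/C). Concentrations were: GRP-1 PH domain 2.5–125 nM; PBD1 on PtdIns(3,4,5)P₃ 5–150 nM; bisphosphate vesicles 75–1900 nM.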

[5] = target: T4, GRP-1 PH domain (Mus musculus, UniProt O08967); assay: SPR equilibrium binding to immobilized lipid vesicles, GRP-1 PH domain
T4 sequence (O08967 264-380 limits assumed): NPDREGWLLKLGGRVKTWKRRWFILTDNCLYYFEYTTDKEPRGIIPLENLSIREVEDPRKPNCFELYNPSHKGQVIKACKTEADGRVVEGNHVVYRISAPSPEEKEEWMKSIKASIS
Outline: as §2

[6] = target: T5, PBD1 (PPIP5K1) (Homo sapiens, UniProt Q6PFW1); assay: SPR equilibrium binding to immobilized lipid vesicles, PBD1; conditions: for binding to PBD1: SPR, in words
T5 sequence (Q6PFW1 382-917): T1 sequence (Q6PFW1 382-917)
Outline: as §2

[7] = target: T4, GRP-1 PH domain; conditions: read-out: Kd, values published by others; same technique; cited from earlier work
[8] = test system: NIH 3T3 cells; assay: Confocal immunofluorescence of FLAG-PPIP5K1 translocation to the plasma membrane; assay type: cell-based
Outline: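 NIH 3T3 cells on glass-bottom dishes were transfected 24 h after seeding with full-length FLAG-tagged human PPIP5K1 (Lipofectamine 2000). The next day they were serum-starved 3 h, then given PDGF. Cells were fixed in 3 % paraformaldehyde/4 % sucrose (15 min, 23 °C), permeabilized with 0.2 % Triton X-100, and blocked. Staining used anti-FLAG (2 h, 37 °C), Alexa 488 secondary and DAPI. Confocal ×63 line intensity profiles gave plasma membrane/cytoplasm pixel intensity ratios.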

[9] = test system: full-length recombinant human PPIP5K1; conditions: in vitro; cited from earlier work
[10] = target: T6, hMIPP (Homo sapiens, UniProt Q9UNW1); assay: Hydrolysis of p-nitrophenyl phosphate by hMIPP; assay type: biochemical; conditions: 50 mM p-nitrophenyl phosphate, 90 ug hMIPP
T6 sequence (Q9UNW1 31-487): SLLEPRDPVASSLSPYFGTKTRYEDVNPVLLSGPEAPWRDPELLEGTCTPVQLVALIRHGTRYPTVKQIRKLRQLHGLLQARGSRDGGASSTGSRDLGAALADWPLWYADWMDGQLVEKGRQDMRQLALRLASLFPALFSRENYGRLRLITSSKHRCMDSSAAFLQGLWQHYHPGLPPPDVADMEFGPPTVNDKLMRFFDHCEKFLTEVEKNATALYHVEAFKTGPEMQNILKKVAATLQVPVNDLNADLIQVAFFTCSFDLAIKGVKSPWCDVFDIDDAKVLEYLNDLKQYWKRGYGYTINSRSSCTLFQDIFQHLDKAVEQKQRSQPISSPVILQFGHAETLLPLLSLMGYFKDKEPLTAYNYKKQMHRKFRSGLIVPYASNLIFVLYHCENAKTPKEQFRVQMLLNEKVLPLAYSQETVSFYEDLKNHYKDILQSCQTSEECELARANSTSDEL
Outline: as §1

[11] = target: T7, PBD2 (Homo sapiens, UniProt O43314); assay: PEG precipitation [3H]InsP6 binding assay
T7 sequence (O43314 371-901 isoform O43314-2): T2 sequence (O43314 371-901 isoform O43314-2)
Outline: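 PBD2 (32 μg) was incubated 20 min at 4 °C in 25 mM Hepes pH 7.2 containing 5 mg/ml γ-globulin, 100 mM KCl, 1 mM EDTA and 1 mM DTT. Each tube held ~15000 d.p.m. [³H]InsP₆ plus increasing unlabelled InsP₆ or C₈-PtdIns(3,4,5)P₃. Ice-cold 30 % PEG was added, samples were held 10 min at 0–4 °C and centrifuged at 10 000 g. Washed pellets were counted, and Kd and Bmax came from the saturation binding plot.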

[12] = target: T8, PPIP5K1 kinase domain (Homo sapiens, UniProt Q6PFW1); conditions: cited from earlier work
T8 sequence (Q6PFW1 1-387 limits assumed): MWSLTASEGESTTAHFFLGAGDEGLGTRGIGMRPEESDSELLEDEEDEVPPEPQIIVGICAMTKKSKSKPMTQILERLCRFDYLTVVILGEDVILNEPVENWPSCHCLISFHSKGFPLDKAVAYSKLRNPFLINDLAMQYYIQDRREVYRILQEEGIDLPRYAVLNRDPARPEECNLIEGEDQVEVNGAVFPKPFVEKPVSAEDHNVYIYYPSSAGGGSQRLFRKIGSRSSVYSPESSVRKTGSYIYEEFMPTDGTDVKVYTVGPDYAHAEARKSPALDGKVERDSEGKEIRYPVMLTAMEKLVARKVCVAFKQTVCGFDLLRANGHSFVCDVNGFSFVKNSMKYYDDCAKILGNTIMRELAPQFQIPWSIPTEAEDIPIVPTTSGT

[13] = target: T8, PPIP5K1 kinase domain; assay: Kinase assay with PPIP5K1 kinase domain; assay type: biochemical; conditions: ratio of kcat/Km, this study

With InsP8 the “hydrolysis of inositol phosphate” value [1] was “none of these polyphosphates were hydrolysed”, the “dephosphorylation after acid-quench, neutralization and HPLC” value [2] was “did not detect any dephosphorylation” and the “recovery after acid-quench, neutralization and HPLC” value [2] was > 85%. For the same compound, the “hydrolysis of inositol phosphate” value [3] was “Identical results”.

Work on `CCCCC/C=C\C/C=C\C/C=C\C/C=C\CCCC(=O)O[C@H](COC(=O)CCCCCCCCCCCCCCCCC)COP(=O)(O)O[C@H]1[C@H](O)[C@@H](OP(=O)(O)O)[C@H](OP(=O)(O)O)[C@@H](OP(=O)(O)O)[C@H]1O` [PtdIns(3,4,5)P3] yielded a Kd [4] of 705 nM, a Kd [5] of 59 nM and a Kd [6] of 96 nM. For the same compound, the Kd [7] was 28 to 170 nM.

With PDGF the “proportion of PPIP5K1 at the plasma membrane” value ([8]; 50 ng/ml PDGF, 5 min) was “significant increase”.

In the case of Ptd4P, the “binding to PBD2” value [4] is reported as “did not bind” and the “binding to PBD1” value [6] is reported as “did not bind”.

In the case of `O=P(O)(O)OC1C(OP(=O)(O)O)C(OP(=O)(O)OP(=O)(O)O)C(OP(=O)(O)O)C(OP(=O)(O)OP(=O)(O)O)C1OP(=O)(O)O` (centres unmarked) [[PP]2-InsP4, 1/3,5-[PP]2-InsP4], the “hydrolysis of inositol phosphate” value [1] is given as “none of these polyphosphates were hydrolysed”, the “hydrolysis of inositol phosphate” value [3] is given as “Identical results” and the “dephosphorylation by full-length PPIP5K1” value [9] is given as “does not de-phosphorylate”.

In the case of `O=[N+]([O-])c1ccc(OP(=O)(O)O)cc1` [p-nitrophenyl phosphate, reference compound], the “hydrolysis of p-nitrophenyl phosphate” value ([1]; 50 mM p-nitrophenyl phosphate, 90 μg PBD1) is reported as “no activity”, the “hydrolysis of p-nitrophenyl phosphate” value ([3]; 50 mM p-nitrophenyl phosphate, 90 μg PBD2) is reported as “no activity” and the “rate of p-nitrophenyl phosphate hydrolysis” value [10] is reported as “approx. 10 nM/mg of protein per min”.

For Ptd3P, the “binding to PBD2” value [4] was “did not bind” and the “binding to PBD1” value [6] was “did not bind”.

In the case of `O=P(O)(O)OC1[C@@H](OP(=O)(O)O)[C@H](OP(=O)(O)O)C(O)[C@H](OP(=O)(O)O)[C@H]1OP(=O)(O)O` (some centres unmarked) [Ins(1,3,4,5,6)P5], the “dephosphorylation by full-length PPIP5K1” value [9] is given as “does not de-phosphorylate”.

With `O=P(O)(O)O[C@H]1[C@H](OP(=O)(O)O)[C@@H](OP(=O)(O)O)[C@H](OP(=O)(O)O)[C@@H](OP(=O)(O)O)[C@H]1OP(=O)(O)O` [InsP6] the “hydrolysis of inositol phosphate” value [1] was “none of these polyphosphates were hydrolysed”, the Bmax ([11]; InsP6 binding to PBD2) was 0.6 mol/mol of protein and the Kd ([11]; saturation binding plot, 4 °C) was 600 nM and 570 nM. The “hydrolysis of inositol phosphate” value [3] was “Identical results” and the “dephosphorylation by full-length PPIP5K1” value [9] was “does not de-phosphorylate”.

For PtdIns(3,4)P2, the “affinity relative to PtdIns(3,4,5)P3 (fold lower)” value ([6]; PBD1) was “approx. 6 fold” and the “binding to PBD1” value [6] was “significantly weaker ligands”.

For `CCCCCCCC(=O)OC[C@H](COP(=O)(O)OC1[C@H](O)[C@H](OP(=O)(O)O)C(OP(=O)(O)O)[C@H](OP(=O)(O)O)[C@H]1O)OC(=O)CCCCCCC` (some centres unmarked) [C8 soluble analogue of PtdIns(3,4,5)P3, C8-PtdIns(3,4,5)P3, reference compound], the “hydrolysis of the lipid (phosphate release)” value ([1]; PBD1 35 μg/ml, 24 h at 37 °C, 1 mM lipid) was “unable to detect any hydrolysis” and the “potency relative to InsP6 at displacing [3H]InsP6” value ([11]; PEG-precipitation assay) was 2- to 3 fold.

In the case of `O=c1cc(N2CCOCC2)oc2c(-c3ccccc3)cccc12` [LY294002, reference compound], the “PDGF-induced translocation of PPIP5K1” value ([8]; 15 min pre-treatment with 100 μM LY294002 before 50 ng/ml PDGF for 5 min) is reported as “largely prevented”.

With PtdIns(3,5)P2 the “binding to PBD2” value [4] was “did not bind” and the “binding to PBD1” value [6] was “no significant binding”.

For Ptd5P, the “binding to PBD2” value [4] was “did not bind” and the “binding to PBD1” value [6] was “did not bind”.

For `O=P(O)(O)OC1[C@@H](OP(=O)(O)O)[C@@H](OP(=O)(O)O)C(OP(=O)(O)OP(=O)(O)O)[C@H](OP(=O)(O)O)[C@H]1OP(=O)(O)O` (some centres unmarked) [1/3-PP-InsP5], the “hydrolysis of inositol phosphate” value [1] was “none of these polyphosphates were hydrolysed” and the “hydrolysis of inositol phosphate” value [3] was “Identical results”.

For `O=P(O)(O)OC1[C@@H](OP(=O)(O)O)[C@H](OP(=O)(O)O)C(OP(=O)(O)OP(=O)(O)O)[C@H](OP(=O)(O)O)[C@H]1OP(=O)(O)O` (some centres unmarked) [5-PP-InsP5], the “hydrolysis of inositol phosphate” value [1] is listed as “none of these polyphosphates were hydrolysed”, the “hydrolysis of inositol phosphate” value [3] is listed as “Identical results” and the “catalytic specificity for 5-PP-InsP5 relative to InsP6” value [12] is listed as 2.5 fold. The “dephosphorylation by full-length PPIP5K1” value [9] was “does not de-phosphorylate” and the “catalytic preference for 5-PP-InsP5 over InsP6” value [13] was 80 fold.
